From ChEMBL document CHEMBL2390943, “Synthesis and preliminary evaluation steroidal antiestrogen-geldanamycin conjugates” (Bioorg Med Chem Lett, 2013)

Tests used:
[1] = target: T1, Estrogen receptor (Homo sapiens) (UniProt P03372); assay: Relative binding affinity to estrogen receptor-alpha (unknown origin)
T1 sequence (whole entry): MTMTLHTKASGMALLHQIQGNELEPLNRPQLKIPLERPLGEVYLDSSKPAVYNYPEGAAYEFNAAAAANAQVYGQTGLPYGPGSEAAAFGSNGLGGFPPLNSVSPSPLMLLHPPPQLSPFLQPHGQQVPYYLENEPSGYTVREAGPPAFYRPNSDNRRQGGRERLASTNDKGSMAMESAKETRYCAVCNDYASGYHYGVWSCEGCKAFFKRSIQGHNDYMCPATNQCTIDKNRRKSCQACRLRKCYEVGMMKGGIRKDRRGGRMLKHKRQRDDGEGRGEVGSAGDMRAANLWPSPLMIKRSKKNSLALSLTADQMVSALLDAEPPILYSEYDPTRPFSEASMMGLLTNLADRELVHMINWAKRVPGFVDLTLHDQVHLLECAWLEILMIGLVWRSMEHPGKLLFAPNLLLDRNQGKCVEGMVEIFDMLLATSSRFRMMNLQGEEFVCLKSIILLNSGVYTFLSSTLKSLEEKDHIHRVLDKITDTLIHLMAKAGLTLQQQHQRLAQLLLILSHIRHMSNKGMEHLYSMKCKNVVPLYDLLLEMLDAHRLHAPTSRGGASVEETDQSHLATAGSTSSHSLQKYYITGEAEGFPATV

MCF7 [2] = assay: Antiproliferative activity against human MCF7 cells expressing estrogen receptor after 72 hrs; assay type: functional, cell-based; details: MCF7, 72 h
Outline: (§1)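 Proliferation inhibition was measured in MCF-7 (ER-expressing) and SKBr3 (ER-lacking) human breast cancer cells. IC50 was taken as the concentration giving 50% inhibition.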

SK-BR-3 = assay: Antiproliferative activity against estrogen receptor deficient human SKBR3 cells after 72 hrs; assay type: functional, cell-based; details: SK-BR-3, 72 h; outline: as §1
MCF7 [3] = assay: Ratio of IC50 for estrogen receptor deficient human […] cells to IC50 for human MCF7 cells expressing estrogen receptor; assay type: functional

IC50 (MCF7 [2]) [µM] | IC50 (SK-BR-3) [µM] | SMILES | RBA [1] [%] | Ratio IC50 (MCF7 [3])
– | – | C#CCN(C)CCOc1ccc([C@H]2C[C@]3(C)[C@@H](O)CC[C@H]3[C@@H]3CCc4cc(O)ccc4[C@H]32)cc1 | 39 | –
1.15 | 0.71 | CO[C@H]1/C=C\C=C(/C)C(=O)NC2=CC(=O)C(NCc3cn(CCOc4ccc([C@H]5C[C@]6(C)[C@@H](O)CC[C@H]6[C@@H]6CCc7cc(O)ccc7[C@H]65)cc4)nn3)=C(C[C@@H](C)C[C@H](OC)[C@H](O)[C@@H](C)/C=C(\C)[C@@H]1OC(N)=O)C2=O (stereo in doubt) | – | –
0.0098 | 0.0085 | COC1=C2C[C@@H](C)C[C@H](OC)[C@H](O)[C@@H](C)/C=C(\C)[C@H](OC(N)=O)[C@@H](OC)/C=C\C=C(/C)C(=O)NC(=CC1=O)C2=O [GELDANAMYCIN] | – | –
15.2 | – | CO[C@H]1/C=C\C=C(/C)C(=O)NC2=CC(=O)C(NCCCCCNC(=O)c3ccc(CC4CCCCc5c(nnn5CCOc5ccc([C@H]6C[C@]7(C)[C@@H](O)CC[C@H]7[C@@H]7CCc8cc(O)ccc8[C@H]76)cc5)C4(F)F)cc3)=C(C[C@@H](C)C[C@H](OC)[C@H](O)[C@@H](C)/C=C(\C)[C@@H]1OC(N)=O)C2=O (stereo in doubt) | – | –
– | – | COc1cccc2c1C(=O)c1c(O)c3c(c(O)c1C2=O)C[C@@](O)(/C(CO)=N/NC(=O)c1ccc(OCCOCCOCCOCCOCc2cn(CCOCCOCCOCCN(C)CCOc4ccc([C@H]5C[C@]6(C)[C@@H](O)CC[C@H]6[C@@H]6CCc7cc(O)ccc7[C@H]65)cc4)nn2)cc1)C[C@@H]3O[C@H]1C[C@H](N)[C@H](O)[C@H](C)O1 | – | 7
0.102 | 0.041 | CO[C@H]1/C=C\C=C(/C)C(=O)NC2=CC(=O)C(NCCOCCOCCOCCc3cn(CN(C)CCOc4ccc([C@H]5C[C@]6(C)[C@@H](O)CC[C@H]6[C@@H]6CCc7cc(O)ccc7[C@H]65)cc4)nn3)=C(C[C@@H](C)C[C@H](OC)[C@H](O)[C@@H](C)/C=C(\C)[C@@H]1OC(N)=O)C2=O (stereo in doubt) | – | –
– | – | CO[C@@]12[C@H](COC(N)=O)C3=C(C(=O)C(C)=C(NCc4cn(CCOCCOCCOc5ccc([C@H]6C[C@]7(C)[C@@H](O)CC[C@H]7[C@@H]7CCc8cc(O)ccc8[C@H]76)cc5)nn4)C3=O)N1C[C@H]1[C@@H]2N1C (stereo not given in full) | 7 | –
